These results are taken from ChEMBL document CHEMBL1649258, “Combined inactivation of lon and ycgE decreases multidrug susceptibility by reducing the amount of OmpF porin in Escherichia coli” (2009).

What all share (type): functional
Assay [1] has as its system Escherichia coli. Nature of the assay: Antibacterial activity against wild-type Escherichia coli AG100 harboring Tn5 insertion in ycgE gene at 37 degC by Etest method.
Assay [2] deals with Escherichia coli. Nature of the assay: Antibacterial activity against ompF-deficient Escherichia coli AG100 harboring IS186 insertion in lon3 gene and Tn5 insertion in ycgE gene at 26 degC by Etest method.
Assay [3] has as its system Escherichia coli. Nature of the assay: Antibacterial activity against wild-type Escherichia coli AG100 harboring IS186 insertion in lon3 gene, Tn5 insertion in ycgE gene and plasmid pMPM at 26 degC by Etest method.
Assay [4] concerns Escherichia coli. Nature of the assay: Antibacterial activity against wild-type Escherichia coli AG100 harboring IS186 insertion in lon3 gene at 37 degC by Etest method.
For assay [5], the system named is Escherichia coli. Nature of the assay: Antibacterial activity against ompF-deficient Escherichia coli AG100 harboring IS186 insertion in lon3 gene and Tn5 insertion in ycgE gene at 37 degC by Etest method.
Assay [6] has as its system Escherichia coli. Nature of the assay: Antibacterial activity against wild-type Escherichia coli AG100 harboring IS186 insertion in lon3 gene and Tn5 insertion in ycgE gene at 26 degC by Etest method.
For assay [7], the system named is Escherichia coli. Nature of the assay: Antibacterial activity against wild-type Escherichia coli AG100 harboring marR mutant gene at 26 degC by Etest method.
Assay [8] concerns Escherichia coli. The experiment in a line: Antibacterial activity against wild-type Escherichia coli AG100 at 26 degC by Etest method.
Assay [9] relates to Escherichia coli. Nature of the assay: Antibacterial activity against wild-type Escherichia coli AG100 harboring Tn5 insertion in ycgE gene at 26 degC by Etest method.
Assay [10] deals with Escherichia coli. Nature of the assay: Antibacterial activity against wild-type Escherichia coli AG100 at 37 degC by Etest method.
The test system of assay [11] is Escherichia coli. Nature of the assay: Antibacterial activity against wild-type Escherichia coli AG100 harboring IS186 insertion in lon3 gene at 26 degC by Etest method.
Assay [12] relates to Escherichia coli. Nature of the assay: Antibacterial activity against ompF-deficient Escherichia coli AG100 at 37 degC by Etest method.
For assay [13], the system named is Escherichia coli. The experiment in a line: Antibacterial activity against wild-type Escherichia coli AG100 harboring IS186 insertion in lon3 gene and Tn5 insertion in ycgE gene at 37 degC by Etest method.
Assay [14] deals with Escherichia coli. Nature of the assay: Antibacterial activity against wild-type Escherichia coli AG100 harboring marR mutant gene at 37 degC by Etest method.
Assay [15] concerns Escherichia coli. Nature of the assay: Antibacterial activity against ompF-deficient Escherichia coli AG100 at 26 degC by Etest method.
Assay [16] deals with Escherichia coli. The experiment in a line: Antibacterial activity against wild-type Escherichia coli AG100 harboring IS186 insertion in lon3 gene, Tn5 insertion in ycgE gene and plasmid pMPM carrying ompF gene at 26 degC by Etest method.
Assay [17] deals with Escherichia coli. The experiment in a line: Antibacterial activity against wild-type Escherichia coli AG100 harboring IS186 insertion in lon3 gene, Tn5 insertion in ycgE gene, plasmid pET21b and pACT7SP at 26 degC by Etest method. Summed up: (§1)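 MIC by Etest on LB agar at 26°C for the lon ycgE strain with pACT7Sp plus pET21b or pET21b-ompF; plates contained 100 μg/ml ampicillin, 50 μg/ml spectinomycin and 0.1 mM IPTG to induce OmpF; averages of at least four measurements.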

In assay [18] the test system is Escherichia coli. The experiment in a line: Antibacterial activity against wild-type Escherichia coli AG100 harboring IS186 insertion in lon3 gene, Tn5 insertion in ycgE gene, plasmid pET21b carrying ompF gene and pACT7SP at 26 degC by Etest method. An outline of the steps: as §1

Values after ≈ are worked out from the molar mass of the structure shown.

`CC1(C)S[C@@H]2[C@H](NC(=O)[C@H](N)c3ccccc3)C(=O)N2[C@H]1C(=O)O` [AMPICILLIN]: the MIC against Escherichia coli [1] was 1 µg/mL (≈ 2.86 µM); against Escherichia coli [2] it was 2.3 µg/mL (≈ 6.58 µM); in the assay with Escherichia coli [3], 2.3 µg/mL (≈ 6.58 µM); against Escherichia coli [4], 1 µg/mL (≈ 2.86 µM); in the assay on Escherichia coli [5], 2.2 µg/mL (≈ 6.3 µM); against Escherichia coli [6], 1.8 µg/mL (≈ 5.15 µM). Further, the MIC was 4 µg/mL (≈ 11.4 µM) against Escherichia coli [7]; 0.75 µg/mL (≈ 2.15 µM) in the assay on Escherichia coli [8]; 0.75 µg/mL (≈ 2.15 µM) against Escherichia coli [9]; 1 µg/mL (≈ 2.86 µM) against Escherichia coli [10]; 0.83 µg/mL (≈ 2.38 µM) in the assay with Escherichia coli [11]; 1.83 µg/mL (≈ 5.24 µM) with Escherichia coli [12]. The MIC in the assay on Escherichia coli [13] is 1.7 µg/mL (≈ 4.87 µM); with Escherichia coli [14] it was 3 µg/mL (≈ 8.59 µM); against Escherichia coli [15], 1.5 µg/mL (≈ 4.29 µM); with Escherichia coli [16], 1.5 µg/mL (≈ 4.29 µM).

As for `CO[C@@]1(NC(=O)Cc2cccs2)C(=O)N2C(C(=O)O)=C(COC(N)=O)CS[C@@H]21` [CEFOXITIN], the MIC against Escherichia coli [1] came to 1.7 µg/mL (≈ 3.98 µM); in the assay with Escherichia coli [2], 4.7 µg/mL (≈ 11 µM); against Escherichia coli [3] it was 6 µg/mL (≈ 14 µM); with Escherichia coli [4] it was 1.7 µg/mL (≈ 3.98 µM); against Escherichia coli [5] it was 3 µg/mL (≈ 7.02 µM); in the assay with Escherichia coli [6] it was 4 µg/mL (≈ 9.36 µM). The MIC was 7.3 µg/mL (≈ 17.1 µM) against Escherichia coli [7]; 0.75 µg/mL (≈ 1.75 µM) against Escherichia coli [8]; 0.92 µg/mL (≈ 2.15 µM) with Escherichia coli [9]; 1.5 µg/mL (≈ 3.51 µM) in the assay on Escherichia coli [10]; 0.92 µg/mL (≈ 2.15 µM) with Escherichia coli [11]; 3 µg/mL (≈ 7.02 µM) against Escherichia coli [12]. In addition, the MIC was 4 µg/mL (≈ 9.36 µM) against Escherichia coli [13], 6 µg/mL (≈ 14 µM) in the assay with Escherichia coli [14], 3 µg/mL (≈ 7.02 µM) against Escherichia coli [15] and 1 µg/mL (≈ 2.34 µM) against Escherichia coli [16].

In the case of `CC(=O)OCC1=C(C(=O)O)N2C(=O)[C@@H](NC(=O)Cc3cccs3)[C@H]2SC1` [CEPHALOTHIN], the MIC with Escherichia coli [1] worked out at 2.3 µg/mL (≈ 5.8 µM); with Escherichia coli [2], 6.7 µg/mL (≈ 16.9 µM); with Escherichia coli [3], 5.3 µg/mL (≈ 13.4 µM); against Escherichia coli [4] it was 2 µg/mL (≈ 5.04 µM); in the assay on Escherichia coli [5], 4.7 µg/mL (≈ 11.9 µM); against Escherichia coli [6] it was 6 µg/mL (≈ 15.1 µM). Moreover, the MIC against Escherichia coli [7] came out at 10.7 µg/mL (≈ 27 µM); against Escherichia coli [8] it was 1 µg/mL (≈ 2.52 µM); in the assay on Escherichia coli [9] it was 1.3 µg/mL (≈ 3.28 µM); with Escherichia coli [10], 2 µg/mL (≈ 5.04 µM); in the assay on Escherichia coli [11], 1.2 µg/mL (≈ 3.03 µM); in the assay with Escherichia coli [12], 4.7 µg/mL (≈ 11.9 µM). The MIC in the assay with Escherichia coli [13] turned out to be 4.7 µg/mL (≈ 11.9 µM); with Escherichia coli [14] it was 9.3 µg/mL (≈ 23.5 µM); in the assay on Escherichia coli [15], 4.7 µg/mL (≈ 11.9 µM); against Escherichia coli [16], 2 µg/mL (≈ 5.04 µM).

As to `O=C(N[C@H](CO)[C@H](O)c1ccc([N+](=O)[O-])cc1)C(Cl)Cl` [CHLORAMPHENICOL], the MIC with Escherichia coli [1] worked out at 4 µg/mL (≈ 12.4 µM); in the assay with Escherichia coli [2] it was 13.3 µg/mL (≈ 41.2 µM); against Escherichia coli [4] it was 4 µg/mL (≈ 12.4 µM); against Escherichia coli [5], 10.7 µg/mL (≈ 33.1 µM); in the assay with Escherichia coli [6] it was 12 µg/mL (≈ 37.1 µM); in the assay with Escherichia coli [7] it was 24 µg/mL (≈ 74.3 µM). In addition, the MIC in the assay on Escherichia coli [8] stood at 4 µg/mL (≈ 12.4 µM); in the assay on Escherichia coli [9] it was 4 µg/mL (≈ 12.4 µM); with Escherichia coli [10] it was 4 µg/mL (≈ 12.4 µM); in the assay with Escherichia coli [11], 4 µg/mL (≈ 12.4 µM); in the assay with Escherichia coli [12] it was 6.7 µg/mL (≈ 20.7 µM); against Escherichia coli [13], 9.3 µg/mL (≈ 28.8 µM). For the same molecule, the MIC against Escherichia coli [14] was 21 µg/mL (≈ 65 µM); in the assay on Escherichia coli [15], 6 µg/mL (≈ 18.6 µM).

For `C[C@H]1c2cccc(O)c2C(=O)C2=C(O)[C@]3(O)C(=O)C(C(N)=O)=C(O)[C@@H](N(C)C)[C@@H]3[C@@H](O)[C@@H]21.O` [DOXYCYCLINE], the MIC was found to be 2 µg/mL in the assay with Escherichia coli [17]; 1.17 µg/mL in the assay on Escherichia coli [1]; 2 µg/mL with Escherichia coli [2]; 1.17 µg/mL in the assay on Escherichia coli [4]; 2 µg/mL in the assay with Escherichia coli [5]; 2 µg/mL against Escherichia coli [6]. The MIC stood at 0.75 µg/mL against Escherichia coli [18]; 3.7 µg/mL in the assay on Escherichia coli [7]; 0.5 µg/mL in the assay on Escherichia coli [8]; 0.83 µg/mL in the assay on Escherichia coli [9]; 1 µg/mL against Escherichia coli [10]; 0.75 µg/mL against Escherichia coli [11]. For the same molecule, the MIC with Escherichia coli [12] was determined as 2 µg/mL; against Escherichia coli [13] it was 2 µg/mL; against Escherichia coli [14], 3.3 µg/mL; in the assay on Escherichia coli [15], 2 µg/mL.

For `CCn1cc(C(=O)O)c(=O)c2ccc(C)nc21` [NALIDIXIC ACID], the MIC against Escherichia coli [17] came out at 3 µg/mL (≈ 12.9 µM); with Escherichia coli [1], 4 µg/mL (≈ 17.2 µM); in the assay with Escherichia coli [2], 3.3 µg/mL (≈ 14.2 µM); in the assay on Escherichia coli [3], 3 µg/mL (≈ 12.9 µM); against Escherichia coli [4], 4 µg/mL (≈ 17.2 µM); in the assay with Escherichia coli [5], 4 µg/mL (≈ 17.2 µM). Besides, the MIC in the assay with Escherichia coli [6] came to 3.3 µg/mL (≈ 14.2 µM); against Escherichia coli [18], 3 µg/mL (≈ 12.9 µM); against Escherichia coli [7] it was 6.7 µg/mL (≈ 28.8 µM); in the assay with Escherichia coli [8], 4 µg/mL (≈ 17.2 µM); with Escherichia coli [9], 3.7 µg/mL (≈ 15.9 µM); against Escherichia coli [10], 4 µg/mL (≈ 17.2 µM). The MIC against Escherichia coli [11] came out at 3.7 µg/mL (≈ 15.9 µM); in the assay with Escherichia coli [12], 4 µg/mL (≈ 17.2 µM); in the assay on Escherichia coli [13], 4 µg/mL (≈ 17.2 µM); against Escherichia coli [14], 10.7 µg/mL (≈ 46.1 µM); in the assay on Escherichia coli [15], 3.3 µg/mL (≈ 14.2 µM); with Escherichia coli [16], 3 µg/mL (≈ 12.9 µM).

Turning to `CN(C)[C@@H]1C(O)=C(C(N)=O)C(=O)[C@@]2(O)C(O)=C3C(=O)c4c(O)cccc4[C@@](C)(O)[C@H]3C[C@@H]12` [TETRACYCLINE], the MIC is 1 µg/mL (≈ 2.25 µM) in the assay on Escherichia coli [1]; 2 µg/mL (≈ 4.5 µM) in the assay on Escherichia coli [2]; 1 µg/mL (≈ 2.25 µM) with Escherichia coli [4]; 2 µg/mL (≈ 4.5 µM) in the assay with Escherichia coli [5]; 2 µg/mL (≈ 4.5 µM) against Escherichia coli [6]; 6 µg/mL (≈ 13.5 µM) against Escherichia coli [7]. Also, the MIC against Escherichia coli [8] came out at 0.5 µg/mL (≈ 1.13 µM); against Escherichia coli [9], 0.5 µg/mL (≈ 1.13 µM); in the assay on Escherichia coli [10], 1 µg/mL (≈ 2.25 µM); against Escherichia coli [11], 0.5 µg/mL (≈ 1.13 µM); against Escherichia coli [12] it was 1.83 µg/mL (≈ 4.12 µM); with Escherichia coli [13] it was 2 µg/mL (≈ 4.5 µM). Besides, the MIC was found to be 4 µg/mL (≈ 9 µM) against Escherichia coli [14] and 2 µg/mL (≈ 4.5 µM) against Escherichia coli [15].
